Data reported in the RNAGym collection of RNA variant scans (doi:10.1126/science.aae0568).
This sample holds only a part of the variants without activity.

B1: tRNA (parent)
chain: GUUCCGUUGGCGUAAUGGUAACGCGUCUCCCUCCUAAGGAGAAGACUGCGGGUUCGAGUCCCGUACGGAACG

Variants of: B1
Assay: yeast fitness relative to wild type (ratio to wild type); higher = fitter; tRNA-Arg(CCU), competitive growth, 37 C, YPD
How it was run: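 Changes in genotype frequencies gave Darwinian fitness relative to wild type. Frequencies were read by 100-nucleotide paired-end sequencing of gene amplicons before and after pooled Saccharomyces cerevisiae strains, carrying tRNA-Arg(CCU) gene variants at the native locus, were competed in YPD at 37°C for 24 hours in six replicates. A genotype was kept only with ≥ 100 starting reads, and estimates < 0.5 were set to 0.5.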

C4U G6A A36C and C4U G6A G25A U53A C66A cannot be ordered by yeast fitness: at most 0.5 for the first, at most 0.5 for the second.

C4U G6A G44C A69U A70G and C4U G6A U8G C31U C49A G67A cannot be ordered by yeast fitness: at most 0.5 for the first, at most 0.5 for the second.

Going from C4U G6C A21C C30G C46G to C4U G6C C30G, the yeast fitness falls from 0.524 to at most 0.5.

C4U G6C C33A A40C G41A U59A U64A C66G and C4U G6C U7A cannot be ordered by yeast fitness: at most 0.5 for the first, at most 0.5 for the second.

C4U G9A A15U A20C C27A C61G A65C and C4U G9A C22A U26A G52C G67A cannot be ordered by yeast fitness: at most 0.5 for the first, at most 0.5 for the second.

First: C4U G9A C22G A42U
Second: C4U G9A C22G A42U G68C
The yeast fitness of the first is higher: 0.546 for the first, at most 0.5 for the second.

C4U G9A C34U A36G C55G A57U G67A and C4U G9A G39A G44C cannot be ordered by yeast fitness: at most 0.5 for the first, at most 0.5 for the second.

Going from C4U G9A G67A to C4U G9A U54A, the yeast fitness falls from 0.598 to at most 0.5.

C4U G9C A20G A45G C61A G67A and C4U G9C C33G U54C cannot be ordered by yeast fitness: at most 0.5 for the first, at most 0.5 for the second.

Going from C4U G9C G18A A21G C24U A37C to C4U G9C G18A U26G A45C, the yeast fitness falls from 0.694 to at most 0.5.

C4U G10A C11G A20G C27G A65U and C4U G10A C11G A20G C27G C29U A65U cannot be ordered by yeast fitness: at most 0.5 for the first, at most 0.5 for the second.

First: C4U G10A C22G
Second: C4U G10A C22U G44C
The yeast fitness of the first is higher: 0.642 for the first, at most 0.5 for the second.

Going from C4U G10C to C4U G10C A21G C30A G38C C46U A70C, the yeast fitness falls from 0.625 to at most 0.5.

Compared with C4U G10C A36U, C4U G10C C30A G50A is lower in yeast fitness: 0.659 for the first, at most 0.5 for the second.

C4U G10C G23A U26C U32C A43G U53A and C4U G10C G48C G63C G67A cannot be ordered by yeast fitness: at most 0.5 for the first, at most 0.5 for the second.

C4U G12A A14G G18A C30G C46U and C4U G12A A20G C22U A57G cannot be ordered by yeast fitness: at most 0.5 for the first, at most 0.5 for the second.

Going from C4U G12A A20G C22U G68C to C4U G12A A40U, the yeast fitness rises from at most 0.5 to 0.642.

First: C4U G12A A40U A65C
Second: C4U G12A A40U A69C
The yeast fitness of the first is lower: at most 0.5 for the first, 0.56 for the second.

C4U G12A A42U and C4U G12A A45C C49U cannot be ordered by yeast fitness: at most 0.5 for the first, at most 0.5 for the second.

Compared with C4U G12A C27G C34A C49A G68U, C4U G12A C46U is higher in yeast fitness: at most 0.5 for the first, 0.728 for the second.

Compared with C4U G12A C60A, C4U G12A G39C C49A U64G is higher in yeast fitness: at most 0.5 for the first, 0.544 for the second.

First: C4U G12A U28A A42C
Second: C4U G12C A21C C29G A36G C46U G58A
The yeast fitness of the first is higher: 0.515 for the first, at most 0.5 for the second.

C4U G12C C29U C31U U54G A65U G67A and C4U G12C C30G A36C cannot be ordered by yeast fitness: at most 0.5 for the first, at most 0.5 for the second.

C4U G12C C49A U64C and C4U G12C C60G A70C cannot be ordered by yeast fitness: at most 0.5 for the first, at most 0.5 for the second.

C4U G12C U28G C62G and C4U G12C U28G C62G A70U cannot be ordered by yeast fitness: at most 0.5 for the first, at most 0.5 for the second.

C4U G12C U54G and C4U G17A C22U G68C cannot be ordered by yeast fitness: at most 0.5 for the first, at most 0.5 for the second.

C4U G17A C33G and C4U G17C G18C C22A C60A C66U cannot be ordered by yeast fitness: at most 0.5 for the first, at most 0.5 for the second.

C4U G18A A21C A36U and C4U G18A A21C G48C cannot be ordered by yeast fitness: at most 0.5 for the first, at most 0.5 for the second.

C4U G18A C22U A40C and C4U G18C A20C G39A cannot be ordered by yeast fitness: at most 0.5 for the first, at most 0.5 for the second.

C4U G18C G50A and C4U G23A A40C U54A U59A cannot be ordered by yeast fitness: at most 0.5 for the first, at most 0.5 for the second.

C4U G23A G56C A57G G68A and C4U G23A U28C G56C cannot be ordered by yeast fitness: at most 0.5 for the first, at most 0.5 for the second.

Compared with C4U G23C, C4U G23C A36C C55G A57U G67A is lower in yeast fitness: 0.716 for the first, at most 0.5 for the second.

C4U G23C A40U A42G A45G G51C C61U and C4U G23C A40U A42G A45G G51C C61U G63A cannot be ordered by yeast fitness: at most 0.5 for the first, at most 0.5 for the second.

C4U G23C U47C C49A G68C and C4U G25A A36C A70G cannot be ordered by yeast fitness: at most 0.5 for the first, at most 0.5 for the second.

Compared with C4U G25A A65G, C4U G25A C66U is higher in yeast fitness: 0.718 for the first, 0.75 for the second.

Compared with C4U G25A U54A, C4U G25C is higher in yeast fitness: at most 0.5 for the first, 0.999 for the second.

Compared with C4U G25C A45C C46A, C4U G25C C34U A65U is lower in yeast fitness: 0.733 for the first, at most 0.5 for the second.

Compared with C4U G25C G68A, C4U G38A is lower in yeast fitness: 0.976 for the first, 0.919 for the second.

First: C4U G38A U47C
Second: C4U G38C
The yeast fitness of the first is lower: 0.501 for the first, 0.825 for the second.

First: C4U G38C A65G
Second: C4U G38C C61U
The yeast fitness of the first is higher: 0.621 for the first, 0.54 for the second.

C4U G38C C61U C66U and C4U G38C G50A A70G cannot be ordered by yeast fitness: at most 0.5 for the first, at most 0.5 for the second.

C4U G39A A42G G63A G67A and C4U G39A A42G G67A cannot be ordered by yeast fitness: at most 0.5 for the first, at most 0.5 for the second.

Compared with C4U G39C U59G C62A, C4U G41C is higher in yeast fitness: at most 0.5 for the first, 0.819 for the second.

C4U G41C C61A and C4U G41C G48A C61A cannot be ordered by yeast fitness: at most 0.5 for the first, at most 0.5 for the second.

Going from C4U G44A C61G to C4U G44A G58A, the yeast fitness rises from at most 0.5 to 0.974.

Compared with C4U G44A U47C G56A, C4U G44C A57U is higher in yeast fitness: at most 0.5 for the first, 0.595 for the second.

Compared with C4U G44C A69U A70G, C4U G44C G67A is higher in yeast fitness: at most 0.5 for the first, 0.768 for the second.

First: C4U G44U
Second: C4U G48A G50A
The yeast fitness of the first is lower: 0.757 for the first, 0.961 for the second.

Going from C4U G48A U54G to C4U G48C A70U, the yeast fitness rises from at most 0.5 to 0.542.

Going from C4U G48C C66U to C4U G48C G67U A69C, the yeast fitness falls from 0.729 to at most 0.5.

Going from C4U G50A to C4U G50A G67A, the yeast fitness falls from 0.965 to 0.553.

First: C4U G50A G67C
Second: C4U G51C U59G U64C
The yeast fitness of the first is higher: 0.578 for the first, at most 0.5 for the second.

Going from C4U G52A A70U to C4U G52C, the yeast fitness rises from 0.604 to 0.726.

Going from C4U G52C C61A to C4U G56A A70C, the yeast fitness rises from 0.581 to 0.754.

Compared with C4U G58C A69C, C4U G63A is higher in yeast fitness: 0.765 for the first, 0.894 for the second.

Going from C4U G63C to C4U G67C, the yeast fitness rises from 0.782 to 0.829.

Going from C4U G68A to C4U G68C, the yeast fitness rises from 0.856 to 0.963.

First: C4U G68U
Second: C4U U7A A20G G23A U26G
The yeast fitness of the first is higher: 0.888 for the first, at most 0.5 for the second.

Compared with C4U U7A A36G, C4U U7A A36U is higher in yeast fitness: at most 0.5 for the first, 0.567 for the second.

Going from C4U U7A A36U A65G to C4U U7A A36U A70G, the yeast fitness falls from 0.535 to at most 0.5.

C4U U7A A45U A57G and C4U U7A C22U U54C C66U G68C A69U cannot be ordered by yeast fitness: at most 0.5 for the first, at most 0.5 for the second.

First: C4U U7A C30G C34G A40C
Second: C4U U7A C30G C34G A40C A57U
The yeast fitness of the first is higher: 0.512 for the first, at most 0.5 for the second.

First: C4U U7A C30G C34G A40C A65U
Second: C4U U7A C46G A65C
The yeast fitness of the first is lower: at most 0.5 for the first, 0.535 for the second.

First: C4U U7A C49U
Second: C4U U7A G50C
The yeast fitness of the first is higher: 0.58 for the first, at most 0.5 for the second.

Compared with C4U U7A G68A, C4U U7A U13A U32C G44C is higher in yeast fitness: at most 0.5 for the first, 0.718 for the second.

C4U U7C A15C U16G A70G and C4U U7C A57U C61U cannot be ordered by yeast fitness: at most 0.5 for the first, at most 0.5 for the second.

C4U U7C C29G C49A and C4U U7G C11G C46G cannot be ordered by yeast fitness: at most 0.5 for the first, at most 0.5 for the second.

Going from C4U U8A to C4U U8A A20G C24A, the yeast fitness falls from 0.66 to at most 0.5.

C4U U8A A36C C61U and C4U U8A C22U cannot be ordered by yeast fitness: at most 0.5 for the first, at most 0.5 for the second.

Compared with C4U U8A C33U A36U, C4U U8A U13C A37G C46A is lower in yeast fitness: 0.545 for the first, at most 0.5 for the second.

C4U U8A U13C A57C and C4U U8A U13C C46A C61U cannot be ordered by yeast fitness: at most 0.5 for the first, at most 0.5 for the second.

First: C4U U8A U16C A20U C29U A45C
Second: C4U U8A U32G U35A C62U
The yeast fitness of the first is lower: at most 0.5 for the first, 0.707 for the second.

Going from C4U U8C to C4U U8C A15C G63C, the yeast fitness falls from 0.942 to at most 0.5.

Compared with C4U U8C A36G G44C, C4U U8C A37U A45U C49U is lower in yeast fitness: 0.676 for the first, at most 0.5 for the second.

Going from C4U U8C A37U A45U C49U A65G to C4U U8C A69U, the yeast fitness rises from at most 0.5 to 0.875.

First: C4U U8C C27G A45C U47C C55U
Second: C4U U8C U47A
The yeast fitness of the first is lower: at most 0.5 for the first, 0.601 for the second.

C4U U8G A15U and C4U U8G G12A C55U cannot be ordered by yeast fitness: at most 0.5 for the first, at most 0.5 for the second.

First: C4U U8G U19A A21C A70U
Second: C4U U13A
The yeast fitness of the first is lower: at most 0.5 for the first, 1.1 for the second.

First: C4U U13A A14U C29U A37G A57C
Second: C4U U13A C46U U53A
The yeast fitness of the first is lower: at most 0.5 for the first, 0.633 for the second.

Going from C4U U13A G23A A36U G39C C62A U64A to C4U U13A G23A C24A A36U G39C C62A U64A, the yeast fitness falls from 0.537 to at most 0.5.

Going from C4U U13A U59A to C4U U13C, the yeast fitness rises from 0.811 to 0.884.

Compared with C4U U13C A14G, C4U U13C G25A C60A C62U is lower in yeast fitness: 0.587 for the first, at most 0.5 for the second.

C4U U13C U26A G63C and C4U U13G C29U C34U cannot be ordered by yeast fitness: at most 0.5 for the first, at most 0.5 for the second.

Variant C4U U16A A20G C66U has a yeast fitness of at most 0.5.
